Columns and labels:
[1] = target: 5-lipoxygenase (Solanum tuberosum); assay: Inhibition of 5-lipoxygenase
[2] = system: COLO 205; assay: Cytotoxicity against human COLO205 cells after 24 hrs by MTT assay; format: functional; conditions: COLO 205, 24 h
How it was run: (§1)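 Cells kept at 37 °C in humidified 5% CO2 and seeded at 5 × 10³ cells/well the day before. They were PBS-washed, given fresh medium, then exposed to test compounds (0.1–100 µM) for 24 h. MTT (5 mg/mL in PBS) was then added for 4 h at 37 °C. Formazan was dissolved in DMSO and OD read at 570 nm. Each concentration was run in three experiments, three replicates each.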

[3] = system: MCF7; assay: Cytotoxicity against human MCF7 cells after 24 hrs by MTT assay; format: functional; conditions: MCF7, 24 h
How it was run: as §1

[4] = system: HaCaT; assay: Cytotoxicity against human HaCaT cells at up to 100 uM after 24 hrs by MTT assay; format: cell-based
How it was run: as §1

Row | SMILES | IC50 [1] | GI50 [2] | GI50 [3] | Activity [4]
1 | COc1ccc(/C=C/C(=O)c2ccc(OCC=C(C)C)cc2O)cc1 | > 100 µM | > 100 µM | 97.5 µM | 
2 | COc1ccc(/C=C/C(=O)c2ccc(OCC=C(C)C)cc2O)cc1OC | > 100 µM | > 100 µM | > 100 µM | 
3 | COc1cccc(/C=C/C(=O)c2ccc(OCC=C(C)C)cc2OCC=C(C)C)c1OC |  | 99 µM | 73 µM | 
4 | COc1cc(/C=C/C(=O)c2ccc(OCC=C(C)C)cc2OCC=C(C)C)cc(OC)c1OC | 4 µM | 78 µM | 9 µM | Non-toxic
5 | COc1cc(/C=C/C(=O)c2ccc(OCC=C(C)C)cc2O)cc(OC)c1OC | > 100 µM | 96 µM | 81 µM | 
6 | COc1ccc(/C=C/C(=O)c2ccc(OCC=C(C)C)cc2OCC=C(C)C)cc1 |  | 97 µM | 67.5 µM | 

Continued, in another order:

Row | IC50 [1] | SMILES | GI50 [2] | GI50 [3] | Activity [4]
7 | 9 µM | COc1ccc(/C=C/C(=O)c2ccc(OCC=C(C)C)cc2OCC=C(C)C)cc1OC | 90 µM | 66.5 µM | 
8 | > 100 µM | COc1cccc(/C=C/C(=O)c2ccc(OCC=C(C)C)cc2O)c1OC | > 100 µM | > 100 µM | 
9 | > 100 µM | COc1ccc(/C=C/C(=O)c2ccc(OCC=C(C)C)cc2O)c(OC)c1OC | > 100 µM | > 100 µM | 
10 | 49 µM | COc1ccc(/C=C/C(=O)c2ccc(OCC=C(C)C)cc2OCC=C(C)C)c(OC)c1OC | > 100 µM | 92 µM | 

Source: ChEMBL document CHEMBL1212887, “Design, synthesis, and biological evaluation of prenylated chalcones as 5-LOX inhibitors” (Bioorg Med Chem, 2010)
